According to PubChem BioAssay AID504382 (The Scripps Research Institute Molecular Screening Center, 2011):
About 460 (18%) of roughly 2,500 compounds were called active.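 The calls were made as follows: active = mean activation above a cutoff of low control average plus 3 SD from the earlier screen (cut at about 12% in these data); inactive = the rest.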 These entries were drawn from the full list.

Assay: IANBD-channel fluorescence artefacts in buffer – biochemical, artefact control for cardiac RTF calcium sensitizer project, confirmation (AID 504382)
Details: IANBD fluorescence interference counterscreen, EC20 Ca2+, at 7.2 µM, active compounds read high, scaled: EC20 calcium 0, EC100 calcium 100
How it was run: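 Doses – one dose of 7.2 µM, 0.7% DMSO · Buffer or medium – MOPS/KCl/MgCl2/EGTA/NTA/DTT buffer, pH 7.2 · Probe or stimulus – Ca2+ fixed at EC20, 0.472 mM · Measured by – fluorescence intensity, excitation 480 nm, emission 540 nm · Read-out – fluorescence interference versus control range · Timing – 15 min compound exposure at 25 °C · Replication – triplicate wells per compound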

Compound | fluorescence artifact activation
CN(C)c1ccc(/C=C(\C#N)C(=O)Nc2nc3c(s2)CCN(Cc2ccccc2)C3)cc1 | 0.06% (inactive)
O=C(CNCc1cccs1)Nc1cc(S(=O)(=O)N2CCCC2)ccc1Cl | 4.18% (inactive)
COc1cc(/C=N/NC(=O)c2cc(-c3ccccc3Cl)nc3ccccc23)cc(OC)c1O | 8.56% (inactive)
Cc1ccc(C2C(C(=O)c3cccs3)=C(O)C(=O)N2c2nnc(C)s2)cc1 (stereo not given) | 17.5% (active)
CN(/N=C/c1ccc(-c2ccc([N+](=O)[O-])cc2)o1)c1ccccc1 | 9.54% (inactive)
C=CCN1C=CC(=C/C=C(/C#N)C(=O)OCC)C=C1 | -0.04% (inactive)
CN1CCN(c2nc3c(c(=O)n(C)c(=O)n3C)n2Cc2ccccc2F)CC1 | 0.14% (inactive)
Cc1nc(Cl)c2c(n1)NC1=C(O2)C(=O)CCC1 | 0.77% (inactive)
COc1cc(OC)c(C(=O)OC(C)C(=O)Nc2cccc(C(F)(F)F)c2)cc1OC (stereo not given) | 1.83% (inactive)
COc1ccc(NC(=O)CCN2CC(C)OC(C)C2)c(OC)c1 (stereo not given) | 0.05% (inactive)
CC1=CC(=C(C#N)c2nc3ccccc3s2)C=C(C)N1c1ccc(F)cc1 | 11.2% (inactive)
O=C(O)c1ccccc1-c1ccc(/C=C2\SC(=O)N(c3ccccc3)C2=O)o1 | 0.06% (inactive)
CC1(c2ccc(OC(F)F)cc2)NC(=O)N(CC(=O)Nc2ccc(F)cc2)C1=O (stereo not given) | 0% (inactive)
CC(=O)Nc1sc(/C(C#N)=C/c2ccc(Cl)c(Cl)c2)nc1-c1ccc(C)cc1 | -0.03% (inactive)
COC(=O)N1CCN(S(=O)(=O)c2ccc(F)cc2)CC1 | -0.07% (inactive)
O=C(NCCCN1CCCC1=O)c1cccc(S(=O)(=O)Nc2ccc(Br)cc2)c1 | 0.07% (inactive)
O=C(CSc1nc2cc(Cl)ccc2s1)c1cc2ccccc2o1 | 39.2% (active)
O=[n+]1c2c(n([O-])c3cc(F)c(N4CCCC4)cc31)CCCC2 | 50.2% (active)
Cc1ccc(-c2nc3ncccn3c2Nc2ccc3c(c2)OCCO3)o1 | 73.3% (active)
O=C(Nc1ccccc1C(=O)N/N=C/c1ccco1)c1ccc(F)cc1 | 1.44% (inactive)
O=c1oc2c(CN3CCCCC3)c(O)ccc2cc1-c1nc2ccccc2[nH]1 | 60.5% (active)
COc1cc(/C=C2\N=C3CCCCCN3C2=O)ccc1O | -0.06% (inactive)
Cc1ccccc1NC(=O)c1nnn(-c2ccc3c(c2)OCCO3)c1N | 0.09% (inactive)
COCCN(C(=O)CN1CCCc2ccccc21)c1c(N)n(Cc2ccccc2)c(=O)[nH]c1=O | 3.59% (inactive)

Compound | fluorescence artifact activation
Nc1c(C(=O)c2ccc(Cl)cc2)sc2nsc(SCCN3CCOCC3)c12 | 0.08% (inactive)
Cc1ccc(-n2nc(C)c(=O)c(-c3ccccc3)c2NC(=O)c2cccs2)cc1 | 1.25% (inactive)
CN(C)/C=C1\SC(=S)N(c2ccc(Br)cc2)C1=O | 43.8% (active)
CCNc1nc(SCC(N)=O)nc2sc3c(c12)CCN(C)C3 | 0.22% (inactive)
O=C(Cc1ccccc1)Nn1c(O)c(/C=C2\C=Nc3ccccc32)sc1=S | 29.4% (active)
CN1C(=O)/C(=C\c2ccc(N(C)C)cc2)OC1=S | 57.7% (active)
CC(C)(C)OC(=O)NCCCC[C@@H](C(=O)N1CCN(C(=O)OC(C)(C)C)CC1)n1cc(CCC(=O)O)nn1 | 0.16% (inactive)
N#C/C(=C/c1ccc(N2CCOCC2)o1)c1ccc(Cl)cc1 | 0% (inactive)
Cc1ccccc1NS(=O)(=O)c1ccc(OCC(=O)N2CCCCC2)cc1 | -0.04% (inactive)
COc1ccccc1NC(=O)COC(=O)c1cnc(C)cn1 | 14.7% (active)
CN(C)c1ccc(/C=N/N(CCO)C2=NS(=O)(=O)c3ccccc32)cc1 | 0.26% (inactive)
COc1ccccc1C(=O)NN(C)C1=NS(=O)(=O)c2ccccc21 | 0.12% (inactive)
Fc1ccc(CNCc2ccc(Br)cc2)cc1 | 0.02% (inactive)
CCc1ccc(C(=O)Nc2cccnc2Oc2ccc(Cl)cc2)cc1 | 3.19% (inactive)
Cc1[nH]c2ccccc2c1/C=C/c1cc[n+](C)cc1 | 3% (inactive)
COc1ccc(C)cc1Nc1n[n+](-c2ccccc2)c(-c2cc([N+](=O)[O-])cc(OC)c2O)s1 | -0.11% (inactive)
N#Cc1c(NC(=O)C2CC=CCC2C(=O)O)sc2c1CCCCCC2 (stereo not given) | 0.67% (inactive)
CC1=C(C)CC(C(=O)NNC(=O)c2cccc(Cl)c2)C(C(=O)O)C1 (stereo not given) | -0.06% (inactive)
COc1ccc(N=Cc2c(O)c3ccccc3n2C(C)=O)cc1 | 1.91% (inactive)
COc1ccc(/C=C2\CC/C(=C\c3ccc(OC)cc3OC)C2=O)c(OC)c1 | 9.84% (inactive)
C=CCN1C(=O)c2cccc3c(N4CCCCC4)ccc(c23)C1=O | 2.88% (inactive)
O=C(CCCN1C(=O)c2ccccc2C1=O)Nc1ccc(S(=O)(=O)N2CCCCC2)cc1 | 0.02% (inactive)
Cc1ccc(C(=O)N2C(=O)C(c3ccccc3)Oc3ccccc32)cc1 (stereo not given) | 0.42% (inactive)
CCCC1C(c2ccccc2)C(C#N)(C#N)C2(C#N)CC1(N)NC2=O (stereo not given) | 0.01% (inactive)

Compound | fluorescence artifact activation
COc1cc(OC)c(NC(=O)c2cc3ccccc3cc2O)cc1Cl | 0.48% (inactive)
CC(=O)Oc1ccc(NC(=O)Cc2ccccc2)c(C(=O)O)c1 | 4.96% (inactive)
O=C(O)c1cc(NCc2ccc(F)cc2)ccc1N1CCOCC1 | 18.7% (active)
O=C(C[n+]1cccc2ccccc21)c1ccccc1 | 0.14% (inactive)
N#CC1=C(N)SC(N)=C(C#N)C1c1cccc(O)c1 | 0.07% (inactive)
COc1ccc2cc(C(=O)N/N=C/c3sc4ccccc4c3O)ccc2c1 | 93.2% (active)
O=C(Nc1ccc(S(=O)(=O)Nc2ncccn2)cc1)c1nn(Cc2ccccc2)c(=O)c2ccccc12 | 303% (active)
CC1CC(C)CN(S(=O)(=O)N2CCCC(C(=O)NC3CCCCC3)C2)C1 (stereo not given) | 78.2% (active)
Cc1ccc(N=Nc2c(O)n(CN3CCOCC3)c3ccccc23)cc1 | 4.5% (inactive)
Cc1cc(N2CCN(c3nc(-c4ccc([N+](=O)[O-])cc4)cs3)CC2)c2ccccc2n1 | 3.28% (inactive)
CCOc1cc2c(cc1/C=C/c1noc(C)c1[N+](=O)[O-])OC(C)C2 (stereo not given) | 145% (active)
COc1ccc(/C=N/Nc2ncc(C(F)(F)F)cc2Cl)cc1OC | -0.02% (inactive)
Cc1ccc(S(=O)(=O)NC(C)(C)CN2CCC(Cc3ccccc3)CC2)cc1 | 3.9% (inactive)
C=CCn1cc(/C=C/c2cc[n+](C)cc2)c2ccccc21 | 0.14% (inactive)
O=S(=O)(c1ccccc1Cl)N1CCC(Cc2ccccc2)CC1 | 0.09% (inactive)
CC(=O)Nc1ccccc1 | -0.1% (inactive)
COc1ccc(OCC(=O)OCCNC(=O)c2cccnc2)cc1 | 0.14% (inactive)
Nc1c(C(=O)C2CC2)sc2nc(-c3cccs3)cc(C(F)(F)F)c12 | 3.83% (inactive)
CC(=O)Nc1ccc(N=Cc2nc(-c3ccc(C)cc3)oc2O)cc1 | 8.23% (inactive)
COc1ccccc1NC(=O)CC(=O)CSc1nnc(-c2ccc(C)cc2)n1-c1ccccc1 | -0.03% (inactive)
O=C(N/N=C/c1c(O)ccc2ccccc12)c1cccc(C(F)(F)F)c1 | 53.1% (active)
COc1ccc(Cl)cc1NC(=O)CN(C)C(=O)c1ccc(N2CCCCCC2)c([N+](=O)[O-])c1 | 21.3% (active)
COc1ccccc1/C=C/C=C1\Oc2c(ccc(O)c2CN2CCN(CCO)CC2)C1=O | 11.9% (active)
Cc1nn(-c2ccccc2)c(Cl)c1C(=O)NC1CCCCC1 | 4.56% (inactive)

Compound | fluorescence artifact activation
Cc1ccc(-c2csc(NC(=O)CSc3nc4ccccc4o3)n2)cc1 | 0.77% (inactive)
CN1CC=C2C(C#N)=C(N)C(C#N)(C#N)C(c3ccsc3)C2C1 (stereo not given) | 0.22% (inactive)
CC(=O)c1cc(NC(=O)c2ccc(Cl)cc2)c(=O)oc1/C=C/N(C)C | 0.02% (inactive)
C[C@H](CO)N1C[C@H](C)[C@@H](CN(C)C(=O)Nc2ccccc2)Oc2ccc(NC(=O)Nc3ccc4c(c3)OCO4)cc2C1=O | -0.07% (inactive)
CCCCCCNC(=O)C(C#N)c1nc2ccccc2nc1N1CCCC1 (stereo not given) | 0.17% (inactive)
Nc1nc(SCc2cccc(Br)c2)n[nH]1 | 0.03% (inactive)
COc1ccc(-c2onc3ccc(C(C)=O)cc23)cc1 | 5.91% (inactive)
COc1ccc(CNC(=O)c2sc(=S)n(-c3ccccc3)c2N)cc1 | 9.19% (inactive)
O=C(c1cccs1)N1CCN=C1SCc1cccc(F)c1 | 0.02% (inactive)
CCN(CC)c1ccc2cc(-c3nnc(-c4ccccc4)o3)c(=O)oc2c1 | 43.7% (active)
COc1ccccc1NS(=O)(=O)c1ccccc1C#N | -0.04% (inactive)
O=C(c1ccccn1)N(Cc1cccs1)C1(C(=O)NC2CCCCC2)CCCCC1 | 0.12% (inactive)
CC1(c2cccc(Br)c2)NC(=O)NC1=O (stereo not given) | 16.7% (active)
O=C1CCN2C=Nc3cccc4ccc1c2c34 | -0.03% (inactive)
C#CCN1C(=O)S/C(=C/C=C/c2ccc(N(C)C)cc2)C1=O | 0.36% (inactive)
Fc1ccc(CNC(=S)NCc2ccc(F)cc2)cc1 | 12.3% (active)
CN(C)c1ccc(N=Cc2nc(-c3ccccc3)oc2O)cc1 | 7.65% (inactive)
N#C/C(=C/c1ccc(N2CCOCC2)o1)C(=O)Nc1ccccc1 | 0.03% (inactive)
O=C(NCC1CC1)Nc1cccc(Cl)c1 | 0.16% (inactive)
CN(C)c1ccc(/C=C/c2cc[n+](C)c3ccccc23)cc1 | 0.06% (inactive)
O=C(c1ccc(Cn2cc([N+](=O)[O-])cn2)o1)N1N=C(C(F)F)CC1(O)C(F)F (stereo not given) | 3.96% (inactive)
CCN(CC)c1ccc(/C=C2\C(=N)N3N=C(CC(=O)N4CCOCC4)SC3=NC2=O)cc1 | 0.25% (inactive)
COC(=O)c1cc(-c2cccc(OC)c2)n[nH]1 | 1.23% (inactive)
